Experiments:
[1] = molecular target: T1, Human rhinovirus A protease (Human rhinovirus sp.) (UniProt Q4U254); test: The compound was tested for the inhibitory activity against human rhinovirus-14 3C Protease
T1 sequence (whole entry): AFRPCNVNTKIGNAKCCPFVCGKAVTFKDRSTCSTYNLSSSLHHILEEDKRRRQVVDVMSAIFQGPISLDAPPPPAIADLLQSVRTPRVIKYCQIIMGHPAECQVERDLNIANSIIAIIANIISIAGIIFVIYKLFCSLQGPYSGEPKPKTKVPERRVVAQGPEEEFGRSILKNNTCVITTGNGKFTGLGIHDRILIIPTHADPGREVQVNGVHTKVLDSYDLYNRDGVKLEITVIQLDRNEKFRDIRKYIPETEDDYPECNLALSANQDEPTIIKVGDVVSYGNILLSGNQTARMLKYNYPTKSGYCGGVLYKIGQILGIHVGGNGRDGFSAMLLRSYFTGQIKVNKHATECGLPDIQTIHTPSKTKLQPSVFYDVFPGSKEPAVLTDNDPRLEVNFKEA
Outline: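 HRV-14 3C protease was exposed to the irreversible inhibitor. Inactivation was expressed as the second-order rate constant kobs/[I] in M-1 s-1.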

[2] = test system: HeLa; test: Compound was tested for the antirhinoviral activity against human rhinovirus (HRV-14) infected H1HeLa cells; assay type: functional, cell-based
[3] = test system: HeLa; test: Cytotoxic concentration against uninfected H1HeLa cell line; assay type: functional; conditions: Homo sapiens
[4] = test system: HeLa; test: (§1) Tested for antirhinoviral activity of compound against HRV 3 infected H1HeLa cells; Cytotoxicity at > 10 uM; assay type: functional; conditions: Homo sapiens
[5] = test system: HeLa; test: (§2) Tested for antirhinoviral activity of compound against HRV 10 infected H1HeLa cells; Cytotoxicity at > 10 uM; assay type: functional; conditions: Homo sapiens
[6] = test system: HeLa; test: (§3) Tested for antirhinoviral activity of compound against HRV 25 infected H1HeLa cells; Cytotoxicity at > 10 uM; assay type: functional, cell-based; conditions: Homo sapiens
[7] = test system: HeLa; test: (§4) Tested for antirhinoviral activity of compound against HRV 14 infected H1HeLa cells; Cytotoxicity at > 10 uM; assay type: functional, cell-based; conditions: Homo sapiens
[8] = test system: HeLa; test: (§5) Tested for antirhinoviral activity of compound against HRV 16 infected H1HeLa cells; Cytotoxicity at > 10 uM; assay type: functional, cell-based; conditions: Homo sapiens
[9] = test system: HeLa; test: Tested for antirhinoviral activity of compound against HRV 9 infected H1HeLa cells; assay type: functional, cell-based; conditions: Homo sapiens
[10] = test system: HeLa; test: (§6) Tested for antirhinoviral activity of compound against HRV 87 infected H1HeLa cells; Cytotoxicity at > 10 uM; assay type: functional; conditions: Homo sapiens
[11] = test system: HeLa; test: as §2; assay type: functional, cell-based; conditions: Homo sapiens
[12] = test system: HeLa; test: (§7) Tested for antirhinoviral activity of compound against HRV 39 infected H1HeLa cells; Cytotoxicity at > 10 uM; assay type: functional; conditions: Homo sapiens
[13] = test system: HeLa; test: as §6; assay type: functional, cell-based; conditions: Homo sapiens
[14] = test system: HeLa; test: as §1; assay type: functional, cell-based; conditions: Homo sapiens
[15] = test system: HeLa; test: (§8) Tested for antirhinoviral activity of compound against HRV 2 infected H1HeLa cells; Cytotoxicity at > 10 uM; assay type: functional; conditions: Homo sapiens
[16] = test system: HeLa; test: as §5; assay type: functional; conditions: Homo sapiens
[17] = test system: HeLa; test: as §7; assay type: functional, cell-based; conditions: Homo sapiens
[18] = test system: HeLa; test: as §8; assay type: functional, cell-based; conditions: Homo sapiens
[19] = test system: HeLa; test: as §3; assay type: functional; conditions: Homo sapiens
[20] = test system: HeLa; test: Tested for antirhinoviral activity of compound against HRV 9 infected H1HeLa cells; Cytotoxicity at > 10 uM; assay type: functional; conditions: Homo sapiens
[21] = test system: HeLa; test: as §4; assay type: functional; conditions: Homo sapiens

## CCOC(=O)/C=C/[C@H](CCC(N)=O)NC(=O)Cn1cccc(NC(=O)OCc2ccccc2)c1=O
[1]
  K obs / 1: 348 M⁻¹ s⁻¹
[2]
  EC50: > 10000 nM
[3]
  CC50: > 10000 nM

## CCOC(=O)/C=C/[C@H](CCC(N)=O)NC(=O)[C@H](Cc1ccccc1)n1cccc(NC(=O)OCc2ccccc2)c1=O
[1]
  K obs / 1: 114000 M⁻¹ s⁻¹
[2]
  EC50: 33 nM
[3]
  CC50: 50000 nM

## CCOC(=O)/C=C/[C@H](CCC(N)=O)NC(=O)[C@@H]1CS[C@H]2CC[C@H](NC(=O)OCc3ccccc3)C(=O)N21
[1]
  K obs / 1: 26 M⁻¹ s⁻¹
[2]
  EC50: > 10000 nM
[3]
  CC50: > 10000 nM

## CCOC(=O)/C=C/[C@H](CCC(N)=O)NC(=O)[C@@H]1CCc2ccc(NC(=O)OCc3ccccc3)c(=O)n21
[1]
  K obs / 1: 4540 M⁻¹ s⁻¹
[2]
  EC50: 9000 nM
[3]
  CC50: > 100000 nM

## CCOC(=O)/C=C/[C@H](C[C@@H]1CCNC1=O)NC(=O)[C@@H]1CCc2ccc(NC(=O)c3cc(C)on3)c(=O)n21
[4]
  EC90: 133 nM
[5]
  EC90: 175 nM
[1]
  K obs / 1: 177000 M⁻¹ s⁻¹
[2]
  EC50: 162 nM
[6]
  EC50: 162 nM
[7]
  EC50: 162 nM
[3]
  CC50: > 10000 nM
[8]
  EC50: 72 nM
[9]
  EC50: 121 nM
[10]
  EC90: 110 nM
[11]
  EC50: 41 nM
[12]
  EC90: 152 nM
[13]
  EC50: 58 nM
[14]
  EC50: 43 nM
[15]
  EC90: 119 nM
[16]
  EC90: 303 nM
[17]
  EC50: 16 nM
[18]
  EC50: 37 nM
[19]
  EC90: 616 nM
[20]
  EC90: 257 nM
[21]
  EC90: 298 nM
